From ChEMBL document CHEMBL4138271, “Crystal Structures and Human Leukemia Cell Apoptosis Inducible Activities of Parthenolide Analogues Isolated from Piptocoma rufescens” (J Nat Prod, 2018)
Calls of active or inactive are those of the source. The rule behind the calls is not given here.

What was measured:
MOLM-13 [1] = assay: Induction of apoptosis in human MOLM13 cells assessed as early apoptotic cells at 12 uM after 24 hrs by Annexin-V FITC/7-AAD staining based flow cytometric method (reference value: 11.8%); type: functional
EOL1 [2] = assay: Induction of apoptosis in human EOL-1 cells assessed as live cells at 12 uM after 24 hrs by Annexin-V FITC/7-AAD staining based flow cytometric method (reference value: 97.5%); type: functional
EOL1 [3] = assay: Induction of apoptosis in human EOL-1 cells assessed as late apoptotic cells at 6 uM after 24 hrs by Annexin-V FITC/7-AAD staining based flow cytometric method (reference value: 0.535%); type: functional
MOLM-13 [4] = assay: Synergistic antileukemic activity against human MOLM13 cells assessed as concentration required for <= 75% cell survival after 72 hrs in presence of midostaurin by CellTiter 96 AQueous One solution cell proliferation assay; type: functional
EOL1 [5] = assay: Induction of apoptosis in human EOL-1 cells assessed as necrotic cells at 3 uM after 24 hrs by Annexin-V FITC/7-AAD staining based flow cytometric method (reference value: 0.032%); type: functional
EOL1 [6] = assay: Induction of apoptosis in human EOL-1 cells assessed as late apoptotic cells at 12 uM after 24 hrs by Annexin-V FITC/7-AAD staining based flow cytometric method (reference value: 0.535%); type: functional
MOLM-13 [7] = assay: Induction of apoptosis in human MOLM13 cells assessed as caspase-3 activation at 10 uM after 72 hrs by immunoblotting analysis; type: functional, cell-based
In short: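 MOLM-13 cells treated 72 h with test compounds at 10 μM or PKC412 at 10 nM. Cells washed in ice-cold PBS, lysed at 10^8 cells/mL in NP-40 hypertonic buffer (pH 7.5) with protease/phosphatase inhibitors, then run on SDS-PAGE and PVDF. Blots probed 12 h with rabbit monoclonal cleaved caspase-3 (Asp175), β-actin as loading control. Representative of three independent experiments.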

EOL1 [8] = assay: Synergistic antileukemic activity against human EOL-1 cells assessed as concentration required for <= 75% cell survival after 72 hrs in presence of midostaurin by CellTiter 96 AQueous One solution cell proliferation assay; type: functional
MOLM-13 [9] = assay: Induction of apoptosis in human MOLM13 cells assessed as live cells at 6 uM after 24 hrs by Annexin-V FITC/7-AAD staining based flow cytometric method (reference value: 86.8%); type: functional
MOLM-13 [10] = assay: Induction of apoptosis in human MOLM13 cells assessed as necrotic cells at 3 uM after 24 hrs by Annexin-V FITC/7-AAD staining based flow cytometric method (reference value: 0%); type: functional
MOLM-13 [11] = assay: Induction of apoptosis in human MOLM13 cells assessed as early apoptotic cells at 6 uM after 24 hrs by Annexin-V FITC/7-AAD staining based flow cytometric method (reference value: 11.8%); type: functional
MOLM-13 [12] = assay: Induction of apoptosis in human MOLM13 cells assessed as necrotic cells at 12 uM after 24 hrs by Annexin-V FITC/7-AAD staining based flow cytometric method (reference value: 0%); type: functional
MOLM-13 [13] = assay: Induction of apoptosis in human MOLM13 cells assessed as necrotic cells at 6 uM after 24 hrs by Annexin-V FITC/7-AAD staining based flow cytometric method (reference value: 0%); type: functional
MOLM-13 [14] = assay: Induction of apoptosis in human MOLM13 cells assessed as late apoptotic cells at 12 uM after 24 hrs by Annexin-V FITC/7-AAD staining based flow cytometric method (reference value: 1.43%); type: functional
MOLM-13 [15] = assay: Induction of apoptosis in human MOLM13 cells assessed as early apoptotic cells at 3 uM after 24 hrs by Annexin-V FITC/7-AAD staining based flow cytometric method (reference value: 11.8%); type: functional
EOL1 [16] = assay: Induction of apoptosis in human EOL-1 cells assessed as necrotic cells at 6 uM after 24 hrs by Annexin-V FITC/7-AAD staining based flow cytometric method (reference value: 0.032%); type: functional
MOLM-13 [17] = assay: Induction of apoptosis in human MOLM13 cells assessed as live cells at 12 uM after 24 hrs by Annexin-V FITC/7-AAD staining based flow cytometric method (reference value: 86.8%); type: functional
EOL1 [18] = assay: Induction of apoptosis in human EOL-1 cells assessed as early apoptotic cells at 3 uM after 24 hrs by Annexin-V FITC/7-AAD staining based flow cytometric method (reference value: 1.94%); type: functional
MOLM-13 [19] = assay: Cytotoxicity against human MOLM13 cells after 72 hrs by MTS assay; type: functional, cell-based; settings: MOLM-13, 72 h
MOLM-13 [20] = assay: Induction of apoptosis in human MOLM13 cells assessed as live cells at 3 uM after 24 hrs by Annexin-V FITC/7-AAD staining based flow cytometric method (reference value: 86.8%); type: functional
EOL1 [21] = assay: Induction of apoptosis in human EOL-1 cells assessed as live cells at 3 uM after 24 hrs by Annexin-V FITC/7-AAD staining based flow cytometric method (reference value: 97.5%); type: functional
EOL1 [22] = assay: Cytotoxicity against human EOL-1 cells after 72 hrs by MTS assay; type: functional, cell-based; settings: EOL1, 72 h
EOL1 [23] = assay: Induction of apoptosis in human EOL-1 cells assessed as live cells at 6 uM after 24 hrs by Annexin-V FITC/7-AAD staining based flow cytometric method (reference value: 97.5%); type: functional
EOL1 [24] = assay: Induction of apoptosis in human EOL-1 cells assessed as early apoptotic cells at 12 uM after 24 hrs by Annexin-V FITC/7-AAD staining based flow cytometric method (reference value: 1.94%); type: functional
EOL1 [25] = assay: Induction of apoptosis in human EOL-1 cells assessed as caspase-3 activation at 10 uM after 72 hrs by immunoblotting analysis; type: functional, cell-based
In short: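 EOL-1 cells (RPMI 1640, 10% FBS, 37 °C, 5% CO2) exposed 72 h; compounds at 10 μM, PKC412 at 10 nM. Harvested, PBS-washed, lysed in hypertonic NP-40 buffer with protease/phosphatase inhibitors; SDS-PAGE, PVDF transfer, rabbit monoclonal cleaved caspase-3 (Asp175) antibody 12 h, secondary 1 h, chemiluminescent detection; β-actin loading control. Representative blots of three independent experiments.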

EOL1 [26] = assay: Induction of apoptosis in human EOL-1 cells assessed as early apoptotic cells at 6 uM after 24 hrs by Annexin-V FITC/7-AAD staining based flow cytometric method (reference value: 1.94%); type: functional
MOLM-13 [27] = assay: Induction of apoptosis in human MOLM13 cells assessed as late apoptotic cells at 3 uM after 24 hrs by Annexin-V FITC/7-AAD staining based flow cytometric method (reference value: 1.43%); type: functional
EOL1 [28] = assay: Induction of apoptosis in human EOL-1 cells assessed as late apoptotic cells at 3 uM after 24 hrs by Annexin-V FITC/7-AAD staining based flow cytometric method (reference value: 0.535%); type: functional
[29] = molecular target: Transcription factor p65 (Homo sapiens) (UniProt Q04206); assay: Inhibition of NFkappaB p65 in human MOLM13 cells at 10 uM after 72 hrs by immunoblotting method; type: cell-based
In short: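 MOLM-13 or EOL-1 cells treated 72 h at 10 μM. Cells washed in ice-cold PBS and lysed in hypertonic NP-40 buffer (10 mM HEPES pH 7.5, 0.5 M NaCl) with protease/phosphatase inhibitors. Protein measured by BCA; SDS-PAGE onto PVDF. Probed 12 h with rabbit monoclonal NF-κB-p65 antibody, goat β-actin as loading control, then chemiluminescence. Blots representative of three independent experiments.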

MOLM-13 [30] = assay: Induction of apoptosis in human MOLM13 cells assessed as late apoptotic cells at 6 uM after 24 hrs by Annexin-V FITC/7-AAD staining based flow cytometric method (reference value: 1.43%); type: functional
HT-29 = assay: Cytotoxicity against human HT-29 cells after 72 hrs by MTS assay; type: functional, cell-based; settings: HT-29, 72 h
EOL1 [31] = assay: Induction of apoptosis in human EOL-1 cells assessed as necrotic cells at 12 uM after 24 hrs by Annexin-V FITC/7-AAD staining based flow cytometric method (reference value: 0.032%); type: functional

Sequence of Transcription factor p65 (Homo sapiens) (Q04206 whole entry): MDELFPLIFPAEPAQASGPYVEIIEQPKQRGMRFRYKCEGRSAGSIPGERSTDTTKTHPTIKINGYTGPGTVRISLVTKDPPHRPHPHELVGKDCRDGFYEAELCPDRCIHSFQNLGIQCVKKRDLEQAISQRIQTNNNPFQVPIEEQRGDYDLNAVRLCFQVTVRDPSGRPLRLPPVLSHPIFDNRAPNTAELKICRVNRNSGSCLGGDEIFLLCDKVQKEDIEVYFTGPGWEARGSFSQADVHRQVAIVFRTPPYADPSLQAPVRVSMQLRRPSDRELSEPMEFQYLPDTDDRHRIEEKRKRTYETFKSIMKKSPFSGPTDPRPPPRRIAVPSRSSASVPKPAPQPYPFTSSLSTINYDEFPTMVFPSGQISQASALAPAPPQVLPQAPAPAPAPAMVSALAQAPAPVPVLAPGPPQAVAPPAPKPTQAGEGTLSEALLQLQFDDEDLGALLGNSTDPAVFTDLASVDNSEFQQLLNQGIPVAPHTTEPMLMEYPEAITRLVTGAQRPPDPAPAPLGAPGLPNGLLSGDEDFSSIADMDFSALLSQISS

C=C1C(=O)O[C@@H]2C[C@@H](C)CCC(=O)[C@](C)(OC(C)=O)C[C@H](OC(=O)/C(C)=C\C)[C@@H]12
Activity (MOLM-13 [1]): 6.8% | Activity (EOL1 [2]): 93.4% | Activity (EOL1 [3]): 0.545% | Activity (MOLM-13 [4]): 4.9 µM | Activity (EOL1 [5]): 0.043% | Activity (EOL1 [6]): 4.7% | Activity (MOLM-13 [7]): Active | Activity (EOL1 [8]): 2.5 µM | Activity (MOLM-13 [9]): 93.6% | Activity (MOLM-13 [10]): 0.056% | Activity (MOLM-13 [11]): 4.87% | Activity (MOLM-13 [12]): 16.9% | Activity (MOLM-13 [13]): 0.314% | Activity (MOLM-13 [14]): 39.7% | Activity (MOLM-13 [15]): 4.46% | Activity (EOL1 [16]): 0.096% | Activity (MOLM-13 [17]): 36.6% | Activity (EOL1 [18]): 1.64% | IC50 (MOLM-13 [19]): 10 µM | Activity (MOLM-13 [20]): 94.7% | Activity (EOL1 [21]): 97.9% | IC50 (EOL1 [22]): 8 µM | Activity (EOL1 [23]): 97.7% | Activity (EOL1 [24]): 1.4% | Activity (EOL1 [25]): Active | Activity (EOL1 [26]): 1.66% | Activity (MOLM-13 [27]): 0.817% | Activity (EOL1 [28]): 0.417% | inhibition [29]: Active | Activity (MOLM-13 [30]): 1.19% | IC50 (HT-29): 3 µM | Activity (EOL1 [31]): 0.497%
